Data taken from ChEMBL document CHEMBL1128497, “Synthesis and in vitro and in vivo antitumor activity of a series of trans platinum antitumor complexes” (J Med Chem, 1995).
“And” between values parts separate entries of the source, which are not always exact repeats. Identical values can stand only once.

Key:
41M [1] = assay: In vitro antitumor activity against 41M cell line.; type: functional, cell-based, Homo sapiens
Method in brief: (§1)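 Human ovarian carcinoma monolayers were grown in DMEM with 10% FCS, insulin and hydrocortisone under 10% CO2. Cells were seeded at 5 × 10^3–1 × 10^4 per well and left to attach overnight. Drugs were freshly dissolved in 0.9% saline (1 mM or 500 μM stocks) and added to quadruplicate wells for 96 h. Cell mass was read by SRB staining. IC50 values are means of at least two experiments.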

41M [2] = assay: In vitro antitumor activity against 41McisR cell line.; type: functional, cell-based, Homo sapiens; method in brief: as §1
A2780 [3] = assay: In vitro antitumor activity against A2780cisR cell line.; type: functional, cell-based, Homo sapiens; method in brief: as §1
A2780 [4] = assay: In vitro antitumor activity against A2780 cell line.; type: functional, cell-based, Homo sapiens; method in brief: as §1
CH1 [5] = assay: In vitro antitumor activity against CH1cisR cell line.; type: functional, cell-based, Homo sapiens; method in brief: as §1
CH1 [6] = assay: In vitro antitumor activity against CH1 cell line.; type: functional, cell-based, Homo sapiens; method in brief: as §1
[7] = In vivo antitumor activity by i.p. administration against murine ADJ/PC6 (sc) plasmacytoma.; type: ADME, organism-based; conditions: mouse, ip
SK-OV-3 = assay: In vitro antitumor activity against SK-OV-3 cell line.; type: functional, cell-based, Homo sapiens; method in brief: as §1
A2780 [8] = assay: Resistant factor determined between IC50 of resistant line to that of parental A2780 cell line; type: functional, cell-based; conditions: Homo sapiens
Method in brief: (§2)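 Resistance factor is the IC50 in the cisplatin-resistant subline divided by the IC50 in its parent line. IC50s came from a 96 h SRB cytotoxicity assay run in quadruplicate wells.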

CH1 [9] = assay: Resistant factor, determined between IC50 of resistant line to that of CHcisR cell line; type: functional, cell-based; conditions: Homo sapiens; CH1cisR; method in brief: as §2
Mus musculus [10] = assay: In Vivo Antitumor activity by ip administration against Murine ADJ/PC6 (sc) Plasmacytoma in mice; type: functional, organism-based; conditions: Plasma
Method in brief: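 ADJ/PC6 plasmacytoma (or its cisplatin-resistant subline) was implanted sc as 1 mm3 fragments. On day 20 mice received a single ip injection of drug as a sonicated suspension in arachis oil, at halving doses. Ten days later tumors were dissected and weighed against controls. […] Therapeutic index is MTD/ED90, alongside LD50.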

Mus musculus [11] = assay: Ability to inhibit Antitumor activity against PXN/109T/C Human Ovarian Cracinoma xenograft in mice at dose 20 mg/kg by ip administration; type: functional, organism-based; parameters: dose 20 mg/kg
Method in brief: (§3)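 Human ovarian carcinoma xenografts were grown subcutaneously in female Balb C nude mice. Tumors were measured weekly until they doubled their starting volume. Growth delay is the difference in doubling time between treated and control tumors.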

41M [12] = assay: Resistant factor was determined between IC50 of cisplatin-resistant human tumor cell lines to that of […] cell line; type: functional, cell-based; method in brief: as §2
Mus musculus [13] = assay: Ability to inhibit Antitumor activity against HX/110 Human Ovarian Cracinoma xenograft in mice at dose 2 mg/kg by ip administration; type: functional, organism-based; parameters: dose 2 mg/kg; method in brief: as §3
Mus musculus [14] = assay: Ability to inhibit Antitumor activity against OVCAR-3 Human Ovarian Cracinoma xenograft in mice at dose 2 mg/kg by ip administration; type: functional, organism-based; parameters: dose 2 mg/kg; method in brief: as §3
Mus musculus [15] = assay: Ability to inhibit Antitumor activity against OVCAR-3 Human Ovarian Cracinoma xenograft in mice at dose 4 mg/kg by ip administration; type: functional, organism-based; parameters: dose 4 mg/kg; method in brief: as §3
Mus musculus [16] = assay: Ability to inhibit Antitumor activity against PXN/100 Human Ovarian Cracinoma xenograft in mice at dose 2 mg/kg by ip administration; type: functional, organism-based; parameters: dose 2 mg/kg; method in brief: as §3
Mus musculus [17] = assay: Ability to inhibit Antitumor activity against PXN/100 Human Ovarian Cracinoma xenograft in mice at dose 4 mg/kg by ip administration; type: functional, organism-based; parameters: dose 4 mg/kg; method in brief: as §3
Mus musculus [18] = assay: Ability to inhibit Antitumor activity against PXN/109T/C Human Ovarian Cracinoma xenograft in mice at dose 2 mg/kg by ip administration; type: functional, organism-based; parameters: dose 2 mg/kg; method in brief: as §3
Mus musculus [19] = assay: Ability to inhibit Antitumor activity against PXN/109T/CC Human Ovarian Cracinoma xenograft in mice at dose 2 mg/kg by ip administration; type: functional, organism-based; parameters: dose 2 mg/kg; method in brief: as §3
Mus musculus [20] = assay: Ability to inhibit Antitumor activity against SKOV-3 Human Ovarian Cracinoma xenograft in mice at dose 4 mg/kg by ip administration; type: functional, organism-based; parameters: dose 4 mg/kg; method in brief: as §3
Mus musculus [21] = assay: Ability to inhibit Antitumor activity against PXN/109T/CC Human Ovarian Cracinoma xenograft in mice at dose 8 mg/kg by ip administration; type: functional, organism-based; parameters: dose 8 mg/kg; method in brief: as §3
Mus musculus [22] = assay: Ability to inhibit Antitumor activity against PXN/109T/CC Human Ovarian Cracinoma xenograft in mice at dose 50 mg/kg by ip administration; type: functional, organism-based; parameters: dose 50 mg/kg; method in brief: as §3
Mus musculus [23] = assay: Ability to inhibit Antitumor activity against PXN/109T/C Human Ovarian Cracinoma xenograft in mice at dose 4 mg/kg by ip administration; type: functional, organism-based; parameters: dose 4 mg/kg; method in brief: as §3

Substance	IC50 (41M [1])	IC50 (41M [2])	IC50 (A2780 [3])	IC50 (A2780 [4])	IC50 (CH1 [5])	IC50 (CH1 [6])	LD50 [7]	IC50 (SK-OV-3)	RF (A2780 [8])	RF (CH1 [9])	RF (41M [12])	also measured
trans-a-Ammine-b,d-dichloro-c,e-dihydroxo-f-(1,1,3,3-tetramethyl butylamine)-platinium (IV) [listing 1 of 2 here]	0.48 µM	1 µM	2.2 µM	0.4 µM	0.55 µM	0.36 µM	29 mg/kg	1.8 µM				
trans-a-Ammine-b,d-dichloro-c,e-dihydroxy-f-(benzylamine)-platinium (IV) [listing 1 of 2 here]	1.3 µM	1.3 µM	4.2 µM	1.1 µM	1.9 µM	1.1 µM	71 mg/kg	8.2 µM				
trans-a-Ammine-b,d-dichloro-c,e-dihydroxy-f-(benzylamine)-platinium (IV) [listing 2 of 2 here]									4	1.7	1	ED90 (Mus musculus [10]): 22 mg/kg; Growth delay (Mus musculus [11]): 8.3 days
trans-(1-Aminoadamantane)Amminedichloro-platinium (II)									3.6	2	2.4	
trans-a-Ammine-b,d-dichloro-c,e-dihydrooxy-f-(cyclopentylamine)-platinium (IV) [listing 1 of 2 here]									5.5	1.7	1.2	ED90 (Mus musculus [10]): 2.5 mg/kg
trans-a-Ammine-b,d-dichloro-c,e-dihydroxo-f-(exo-2-aminonorbornane)-platinium (IV) [listing 1 of 2 here]									12	1.2	1	ED90 (Mus musculus [10]): 4.9 mg/kg
Trans-Amminedichloro(cycloheptylamine)platinium (II)									3.4	1.1	0.7	
trans-a-Ammine-b,d-dichloro-c,e-dihydrooxy-f-(ethylamine)-platinium (IV)									5.9	1.4	1.4	
trans-a-ammine-b,d-dichloro-f-(cyclohexylamine)-c,e-dihydroxoplatinium (IV)												Growth delay (Mus musculus [13]): 25.5 days; Growth delay (Mus musculus [14]): 12 days; Growth delay (Mus musculus [15]): 16.8 days; Growth delay (Mus musculus [16]): 23.9 days; Growth delay (Mus musculus [17]): 63.7 days; Growth delay (Mus musculus [18]): 17 days; Growth delay (Mus musculus [19]): 5.4 days; Growth delay (Mus musculus [20]): 7 days
trans-a-Ammine-b,d-dichloro-c,e-dihydroxo-f-(N-methylcyclohexylamine)-platinium (IV) [listing 1 of 2 here]									3.7	2.2	0.7	ED90 (Mus musculus [10]): 9.4 mg/kg; Growth delay (Mus musculus [21]): 1.1 days
trans-a,f-Dichloro-b,d-bis(cyclohexylamine)-c,e-dihydroxo-platinium (IV)									4	1.1	1.5	ED90 (Mus musculus [10]): 40 mg/kg; Growth delay (Mus musculus [22]): 1.8 days
trans-Amminedichloro(N-methylcyclohexylamine)-platinium (II) [listing 1 of 2 here]	0.78 µM	0.48 µM	3.6 µM	0.46 µM	1.1 µM	0.38 µM	71 mg/kg	3.9 µM				
trans-a-Ammine-b,d-dichloro-c,e-dihydroxo-f-(quinuclidine)-platinium (IV)									5	1.4	0.7	
TRANSPLATIN	57 µM	70 µM	260 µM	32 µM	68.5 µM	30 µM	32 mg/kg	255 µM				
trans-a-Ammine-b,d-dichloro-c,e-dihydrooxy-f-(cyclopentylamine)-platinium (IV) [listing 2 of 2 here]	1.1 µM	1.3 µM	5.2 µM	0.95 µM	1.9 µM	1.1 µM	15 mg/kg	7 µM				
trans-a-Ammine-b,d-dichloro-c,e-dihydroxy-f-(diethylamine)-platinium (IV)									6.2	1.4	0.4	
Trans-Amminedichloro hexylamine platinium (II)									2.1	1.1	0.9	
AMMONIO(DICHLORO)[DI(METHYLCARBONYLOXY)]PLATINUM(CYCLOHEXYL)AMMONIUM [listing 1 of 2 here]	1.3 µM	1.2 µM	3 µM	0.3 µM	1.5 µM	1.1 µM	35 mg/kg	4.8 µM				

Substance	IC50 (41M [1])	IC50 (41M [2])	IC50 (A2780 [3])	IC50 (A2780 [4])	IC50 (CH1 [5])	IC50 (CH1 [6])	LD50 [7]	IC50 (SK-OV-3)	RF (A2780 [8])	RF (CH1 [9])	RF (41M [12])	also measured
trans-Amminetetrachloro(pyridine)-platinium (IV) [listing 1 of 2 here]									1.7	1	0.8	
trans-Amminedibromo (cyclohexylamine)-platinium (II)									2.8	1.2	0.8	
AMMONIO(DICHLORO)[DI(METHYLCARBONYLOXY)]PLATINUM(CYCLOHEXYL)AMMONIUM [listing 2 of 2 here]									10	1.4	0.9	
trans-Amminetetrachloro(cyclohexylamine)-platinium (IV)									3.4	1.2	1.3	
trans-Amminedichloro(N-methylcyclohexylamine)-platinium (II) [listing 2 of 2 here]									7.8	2.8	0.6	
trans-a-ammine-b,d-dichloro-f-(cyclohexylamine)-c,e-bis-(ethylcarbamato)platinium (IV)									3.3	1.2	0.7	ED90 (Mus musculus [10]): 185 mg/kg
AMMONIO(DICHLORO)PLATINUM(CYCLOHEXYL)AMMONIUM [listing 1 of 2 here]	0.26 µM and 1.7 µM	0.28 µM and 1.5 µM			0.38 µM and 3.3 µM		17.5 mg/kg and 35 mg/kg	2.1 µM and 7.2 µM				
trans-a-Ammine-b,d-dichloro-c,e-dihydroxo-f-(exo-2-aminonorbornane)-platinium (IV) [listing 2 of 2 here]	1.4 µM	1.5 µM	3 µM	0.25 µM	1.7 µM	1.4 µM	17.5 mg/kg	4.4 µM				
trans-a-Ammine-b,d-dichloro-c,e-dihydroxo-f-(N-methylcyclohexylamine)-platinium (IV) [listing 2 of 2 here]	2.3 µM	1.6 µM	5 µM	1.3 µM	2.9 µM	1.3 µM	29 mg/kg	6.9 µM				
trans-a-Ammine-b,d-dichloro-c,e-dihydrooxy-f-(Morphiline)-platinium (IV) [listing 1 of 2 here]	26 µM	54 µM	47 µM	10.9 µM	28.3 µM	17.3 µM	82 mg/kg	47 µM				
CISPLATIN												ED90 (Mus musculus [10]): 1.6 mg/kg
trans-a-ammine-b,d-dichloro-f-(2-propylamine)-c,e-dihydroxoplatinium (IV)	3.2 µM and 3.9 µM	4.6 µM and 9.2 µM	4.7 µM and 7.2 µM	0.54 µM and 0.99 µM	5.5 µM and 4.9 µM	2.4 µM and 1.4 µM	18 mg/kg and 35 mg/kg	9.2 µM and 30.5 µM				
trans-a-Ammine-b,d-dichloro-c,e-dihydroxo-f-(1,1,3,3-tetramethyl butylamine)-platinium (IV) [listing 2 of 2 here]									5.5	1.5	2.1	ED90 (Mus musculus [10]): 9.6 mg/kg
trans-Amminetetrachloro(quinuclidine)-platinium (IV)									1.1	1	1	Growth delay (Mus musculus [23]): 0 days
AMMONIO(DICHLORO)PLATINUM(CYCLOHEXYL)AMMONIUM [listing 2 of 2 here]												ED90 (Mus musculus [10]): 1.4 mg/kg
trans-Amminetetrachloro(pyridine)-platinium (IV) [listing 2 of 2 here]	5.3 µM	4.1 µM	5.6 µM	3.2 µM	4.8 µM	4.7 µM	> 100 mg/kg	14.5 µM				
trans-a-Ammine-b,d-dichloro-c,e-dihydrooxy-f-(Morphiline)-platinium (IV) [listing 2 of 2 here]									4.3	1.6	2.1	ED90 (Mus musculus [10]): 94 mg/kg
